Measured values as given in ChEMBL document CHEMBL4813996, “Design and development of 1,3,5-triazine derivatives as protective agent against spinal cord injury in rat via inhibition of NF-ĸB” (Bioorg Med Chem Lett, 2021).
Activity calls are given as the source filed them. No cut-off for these calls is given here.

What was measured:
Rattus norvegicus [1] = experiment: Neuroprotective activity in Sprague-Dawley rat SCI model assessed as increase in SOD level at 10 to 30 mg/kg, ip administered once daily for 14 days; format: functional, organism-based; conditions: dose 10-30 mg/kg, time 14.0 day
How it was run: (§1)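 Spinal cord of weight-drop contusion SCI rats dosed at 10, 20 or 30 mg/kg i.p. in 2% CMC daily for 14 days. Oxidative stress indices MDA, GSH and SOD measured in spinal cord. Mean ± SEM, three independent experiments, one-way ANOVA with Tukey test against sham and SCI groups.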

Rattus norvegicus [2] = experiment: Neuroprotective activity in Sprague-Dawley rat SCI model assessed as reduction in MDA level at 10 to 30 mg/kg, ip administered once daily for 14 days; format: functional, organism-based; conditions: dose 10-30 mg/kg, time 14.0 day; how it was run: as §1
Rattus norvegicus [3] = experiment: Neuroprotective activity in contusion injury induced Sprague-Dawley rat SCI model assessed as improvement in ratio of wet to dry spinal cord weight at 10 to 30 mg/kg, ip administered once daily for 14 days; format: functional, organism-based; conditions: dose 10-30 mg/kg, time 14.0 day
How it was run: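 Weight-drop contusion SCI, with a rod dropped on the cord. Rats given 10, 20 or 30 mg/kg i.p. in 2% CMC once a day for 14 days. Ratio of wet to dry spinal cord weight measured 24 h post-SCI. Mean ± SEM of three independent experiments, one-way ANOVA with Tukey test.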

Rattus norvegicus [4] = experiment: Neuroprotective activity in Sprague-Dawley rat SCI model assessed as reduction in IL-1beta level at 10 to 30 mg/kg, ip administered once daily for 14 days by ELISA; format: functional, organism-based; conditions: dose 10-30 mg/kg, time 14.0 day
How it was run: (§2)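 After weight-drop contusion SCI, rats received 10, 20 or 30 mg/kg i.p. as a 2% CMC suspension once daily for 14 days. TNF-α, IL-1β and IL-6 levels determined by ELISA. Mean ± SEM from three independent experiments, one-way ANOVA followed by Tukey post hoc test.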

Rattus norvegicus [5] = experiment: Neuroprotective activity in Sprague-Dawley rat SCI model assessed as increase in GSH level at 10 to 30 mg/kg, ip administered once daily for 14 days; format: functional, organism-based; conditions: dose 10-30 mg/kg, time 14.0 day; how it was run: as §1
Rattus norvegicus [6] = experiment: Neuroprotective activity in contusion injury induced Sprague-Dawley rat SCI model assessed as inhibition of morphological changes in spinal cord at 10 to 30 mg/kg, ip administered once daily for 14 days by H and E staining based assay; format: functional, organism-based; conditions: dose 10-30 mg/kg, time 14.0 day
How it was run: (§3)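 Rats with SCI from weight-drop contusion received 10, 20 or 30 mg/kg i.p., suspended in 2% CMC, daily for 14 days. Spinal cord tissue sections stained with H&E for histopathology and edema. Three independent experiments, mean ± SEM, one-way ANOVA with Tukey post hoc test.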

Rattus norvegicus [7] = experiment: Neuroprotective activity in ip dosed Sprague-Dawley rat SCI model assessed as increase in nissl bodies administered once daily for 14 days by Nissl staining based assay; format: functional, organism-based; conditions: dose 10-30 mg/kg, time 14.0 day
How it was run: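 Contusion SCI by weight drop. Treatment at 10, 20 or 30 mg/kg i.p. in 2% CMC once daily for 14 days. Neuronal damage assessed by Nissl staining of the spinal cord, with Nissl bodies quantified. Mean ± SEM from three independent experiments.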

Rattus norvegicus [8] = experiment: Neuroprotective activity in contusion injury induced Sprague-Dawley rat SCI model assessed as reduction in edema in spinal cord at 10 to 30 mg/kg, ip administered once daily for 14 days by H and E staining based assay; format: functional, organism-based; conditions: dose 10-30 mg/kg, time 14.0 day; how it was run: as §3
Rattus norvegicus [9] = experiment: Neuroprotective activity in Sprague-Dawley rat SCI model assessed as reduction in TNFalpha level at 10 to 30 mg/kg, ip administered once daily for 14 days by ELISA; format: functional, organism-based; conditions: dose 10-30 mg/kg, time 14.0 day; how it was run: as §2
Rattus norvegicus [10] = experiment: Neuroprotective activity in contusion injury induced Sprague-Dawley rat SCI model assessed as restoration of tissue histopathology in spinal cord at 10 to 30 mg/kg, ip administered once daily for 14 days by H and E staining based assay; format: functional, organism-based; conditions: dose 10-30 mg/kg, time 14.0 day; how it was run: as §3
Rattus norvegicus [11] = experiment: Neuroprotective activity in Sprague-Dawley rat SCI model assessed as reduction in NFkappaB expression in spinal cord at 10 to 30 mg/kg, ip administered once daily for 14 days by Western blot analysis; format: functional, organism-based; conditions: dose 10-30 mg/kg, time 14.0 day
How it was run: (§4)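 Weight-drop contusion SCI rats treated with 10, 20 or 30 mg/kg i.p. in 2% CMC daily for 14 days. Spinal cord tissue analysed by western blot for NF-κB, p-IκBα and TLR4, with band quantification. Mean ± SEM of three independent experiments.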

Rattus norvegicus [12] = experiment: Neuroprotective activity in ip dosed contusion injury induced Sprague-Dawley rat SCI model assessed as restoration of motor functions administered once daily for 14 days; format: functional, organism-based; conditions: dose 10-30 mg/kg, time 14.0 day
How it was run: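 Spinal cord contusion made by weight drop, a rod dropped onto the cord. Dosing at 10, 20 and 30 mg/kg i.p., suspended in 2% CMC, once daily for 14 days. Motor function scored on the BBB scale on days 1, 4, 7, 10 and 14. Mean ± SEM from three independent experiments, one-way ANOVA with Tukey post hoc test, compared with sham and SCI groups.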

Rattus norvegicus [13] = experiment: Neuroprotective activity in Sprague-Dawley rat SCI model assessed as reduction in TLR4 expression in spinal cord at 10 to 30 mg/kg, ip administered once daily for 14 days by Western blot analysis; format: functional, organism-based; conditions: dose 10-30 mg/kg, time 14.0 day; how it was run: as §4
[14] = Inhibition of NFkappaB transcriptional activity in LPS-stimulated mouse RAW264.7 cells
How it was run: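 IC50 for inhibition of NF-κB transcription, reported as mean ± SD from at least three independent assays.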

Rattus norvegicus [15] = experiment: Neuroprotective activity in Sprague-Dawley rat SCI model assessed as reduction in IkappaBalpha expression in spinal cord at 10 to 30 mg/kg, ip administered once daily for 14 days by Western blot analysis; format: functional, organism-based; conditions: dose 10-30 mg/kg, time 14.0 day; how it was run: as §4
Rattus norvegicus [16] = experiment: Neuroprotective activity in Sprague-Dawley rat SCI model assessed as reduction in IL-6 level at 10 to 30 mg/kg, ip administered once daily for 14 days by ELISA; format: functional, organism-based; conditions: dose 10-30 mg/kg, time 14.0 day; how it was run: as §2

Cc1nc(NC(=O)c2ccc(CN3CCN(c4ccc(Cl)cc4)CC3)cc2)nc(Nc2nccc(-c3nccs3)n2)n1
Activity (Rattus norvegicus [1]): Active | Activity (Rattus norvegicus [2]): Active | Activity (Rattus norvegicus [3]): Active | Activity (Rattus norvegicus [4]): Active | Activity (Rattus norvegicus [5]): Active | Activity (Rattus norvegicus [6]): Active | Activity (Rattus norvegicus [7]): Dose-Dependent Effect | Activity (Rattus norvegicus [8]): Active | Activity (Rattus norvegicus [9]): Active | Activity (Rattus norvegicus [10]): Active | Activity (Rattus norvegicus [11]): Active | Activity (Rattus norvegicus [12]): Dose-Dependent Effect | Activity (Rattus norvegicus [13]): Active | IC50 [14]: 1.04 µM | Activity (Rattus norvegicus [15]): Active | Activity (Rattus norvegicus [16]): Active

COc1ccc(N2CCN(Cc3ccc(C(=O)Nc4nc(C)nc(Nc5nccc(-c6nccs6)n5)n4)cc3)CC2)cc1
IC50 [14]: 87.3 µM

C[C@@H]1C[C@H]2[C@@H]3CCC4=CC(=O)C=C[C@]4(C)[C@@]3(F)[C@@H](O)C[C@]2(C)[C@@]1(O)C(=O)CO [DEXAMETHASONE]
IC50 [14]: 0.92 µM

Cc1ccc(NC(=O)c2ccc(CN3CCN(C)CC3)cc2)cc1Nc1nccc(-c2cccnc2)n1 [IMATINIB]
IC50 [14]: 1.34 µM

Cc1nc(NC(=O)c2ccc(CN3CCN(c4ccc(O)cc4)CC3)cc2)nc(Nc2nccc(-c3nccs3)n2)n1
IC50 [14]: 54.2 µM

Cc1nc(NC(=O)c2ccc(CN3CCN(c4ccccc4)CC3)cc2)nc(Nc2nccc(-c3nccs3)n2)n1
IC50 [14]: 136 µM

Cc1nc(NC(=O)c2ccc(CN3CCN(c4ccc([N+](=O)[O-])cc4)CC3)cc2)nc(Nc2nccc(-c3nccs3)n2)n1
IC50 [14]: 6.12 µM

Cc1nc(NC(=O)c2ccc(CN3CCN(c4ccc(Br)cc4)CC3)cc2)nc(Nc2nccc(-c3nccs3)n2)n1
IC50 [14]: 3.21 µM

Cc1ccc(N2CCN(Cc3ccc(C(=O)Nc4nc(C)nc(Nc5nccc(-c6nccs6)n5)n4)cc3)CC2)cc1
IC50 [14]: 9.9 µM
